Results on 7 compounds are retold here after ChEMBL document CHEMBL1140863, “Synthesis and evaluation of novel chloropyridazine derivatives as potent human rhinovirus (HRV) capsid-binding inhibitors” (Bioorg Med Chem, 2009).

In brackets after ≈: the same amount, converted by molar mass. Bounds are passed on as bounds.

Data set [1] can be described thus: Cytotoxicity against human KB cells by neutral red uptake assay. Format: cell-based. In a few lines: (§1)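 Cell-culture cytopathic-effect assays run in parallel on strains HRV-2 and HRV-14, each read both visually and by neutral red uptake. Antiviral EC50 and cytotoxic CC50 are expressed in µg/ml.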
Data set [2] in a line: Cytotoxicity against human KB cells by visual assay. It is filed as cell-based. In outline: as §1
The nature of data set [3]: Selectivity index, ratio of CC50 for human KB cells to EC50 for HRV14 by neutral red uptake assay. In a few lines:
(§2)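 Cell-culture cytopathic-effect (CPE) assays against HRV-2 and HRV-14. Antiviral EC50 and cytotoxic CC50 were each taken in µg/ml, with inhibition read either visually or by neutral red uptake. SI = CC50/EC50 for each read-out. Where viral CPE could not be told apart from drug cytotoxicity, this was flagged in a footnote.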

Data set [4] can be described thus: Selectivity index, ratio of CC50 for human KB cells to EC50 for HRV14 by visual assay. In a few lines: as §2
The subject of data set [5] is rhinovirus A2. As to the kind of experiment: Antiviral activity against HRV2 in human KB cells assessed as cytopathic effect by neutral red uptake assay. Format: functional, organism-based. As to conditions: Rhinovirus A. In a few lines:
as §1

The test system of data set [6] is rhinovirus A2. As to the kind of experiment: Antiviral activity against HRV2 in human KB cells assessed as cytopathic effect by visual assay. It is filed as functional, organism-based. As to conditions: Rhinovirus A. In outline:
as §1

Data set [7] relates to rhinovirus B14. As to the kind of experiment: Antiviral activity against HRV14 in human KB cells assessed as cytopathic effect by neutral red uptake assay. It is filed as functional, organism-based. The following applies: Rhinovirus B. In outline: as §1
A short description of data set [8]: Selectivity index, ratio of CC50 for human KB cells to EC50 for HRV2 by visual assay. In a few lines:
as §2

Data set [9] relates to rhinovirus B14. As to the kind of experiment: Antiviral activity against HRV14 in human KB cells assessed as cytopathic effect by visual assay. It is filed as functional, organism-based. The following applies: Rhinovirus B. In outline: as §1
A short description of data set [10]: Selectivity index, ratio of CC50 for human KB cells to EC50 for HRV2 by neutral red uptake assay. In outline:
as §2

Turning to `CCCCc1ccc(OCCN2CCN(c3cc(Cl)nnc3Cl)CC2)cc1`, the CC50 came to 1.9 µg/mL (≈ 4.64 µM) in [1] and 10 µg/mL (≈ 24.4 µM) in data set [2]. Further, the “Ratio CC50/EC50” value in data set [3] is reported as 3.5; in [4] it was 120; in data set [8], 1.8. Further, the EC50 is greater than 1.9 µg/mL in [5], 5.7 µg/mL (≈ 13.9 µM) in [6], 0.55 µg/mL (≈ 1.34 µM) in [7] and 0.15 µg/mL (≈ 0.366 µM) in data set [9].
As to `COC(=O)c1ccc(OCCC2CCN(c3cc(Cl)nnc3Cl)CC2)cc1`, the “Ratio CC50/EC50” value in [10] worked out at 58; in [4], 8; in [8], 97. Further, the cytotoxic concentration (CC50) in data set [1] was found to be 4.7 µg/mL (≈ 11.5 µM); in data set [2], 30 µg/mL (≈ 73.1 µM). The 50% effective concentration (EC50) is 0.1 µg/mL (≈ 0.244 µM) in [5], 0.31 µg/mL (≈ 0.756 µM) in [6], greater than 4.7 µg/mL in data set [7] and 7.1 µg/mL (≈ 17.3 µM) in data set [9].
As to `CCOc1ccc(OCCN2CCN(c3cc(Cl)nnc3Cl)CC2)cc1`, the figures for the CC50 in data set [1] and in [2] were 12 µg/mL (≈ 30.2 µM) and 35 µg/mL (≈ 88.1 µM), respectively. In addition, the “Ratio CC50/EC50” value is greater than 370 in data set [3] and 972 in data set [4]. The half-maximal effective concentration (EC50) in [5] was greater than 12 µg/mL; in data set [6], greater than 35 µg/mL; in [7], less than 0.032 µg/mL; in data set [9], 0.036 µg/mL (≈ 0.0906 µM).
`O=Cc1ccc(OCCN2CCN(c3cc(Cl)nnc3Cl)CC2)cc1`: the “Ratio CC50/EC50” value is recorded as 1.1 in data set [10] and greater than 2 in [4]. For the same compound, the values for the CC50 in data set [1] and in data set [2] were 43 µg/mL (≈ 113 µM) and 56 µg/mL (≈ 147 µM), respectively. Moreover, the EC50 in [5] is 46 µg/mL (≈ 121 µM); in [6] it was greater than 56 µg/mL; in data set [7], greater than 43 µg/mL; in data set [9], 43 µg/mL (≈ 113 µM).
With `Clc1cc(N2CCN(CCOc3ccc(-n4cnnc4)cc3)CC2)c(Cl)nn1`, the results for the CC50 in [1] and in data set [2] were 39 µg/mL (≈ 92.8 µM) and 35 µg/mL (≈ 83.3 µM), respectively. In addition, the figures for the “Ratio CC50/EC50” value in [3] and in data set [4] were 2.5 and 3, respectively. In addition, the EC50 in data set [5] is greater than 42 µg/mL; in data set [6], greater than 100 µg/mL; in data set [7], 15 µg/mL (≈ 35.7 µM); in data set [9], 12 µg/mL (≈ 28.6 µM).
In the case of `CCOC(=O)c1ccc(OCCC2CCN(c3ccnnc3Cl)CC2)nc1`, the “Ratio CC50/EC50” value in data set [10], in data set [3], in data set [4] and in [8] was greater than 3125 throughout. Further, the CC50 in [1] and in data set [2] was greater than 100 µg/mL each time. For the same compound, the EC50 in data set [5], in data set [6], in [7] and in data set [9] was less than 0.032 µg/mL in each case.
For `CCOC(=O)c1ccc(OCCC2CCN(c3ccc(C)nn3)CC2)cc1` [PIRODAVIR], the “Ratio CC50/EC50” value was greater than 3125 in [10], greater than 1000 in data set [3], greater than 123 in data set [4] and greater than 3125 in data set [8]. The 50% cytotoxic concentration (CC50) in data set [1] and in [2] was greater than 10 µg/mL in each case. Also, the EC50 in [5] was less than 0.0032 µg/mL; in data set [6], less than 0.0032 µg/mL; in [7], 0.01 µg/mL (≈ 0.0271 µM); in data set [9] it was 0.081 µg/mL (≈ 0.219 µM).
